High-throughput results from PubChem.
Env fusion inh – blocks HIV Env-driven cell-cell fusion; 360,000 compounds, 1.1% hits; HeLa-JRFL Env/CEM21 cell fusion, luciferase; AID 651610; inhibition, % at 12.3 µM;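 active = mean replicate inhibition score of at least 50 and every replicate individually at or above 50; inconclusive = only one of the two criteria met; inactive = mean below 50 and not all replicates reaching 50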;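 also: 0% = plate neutral controls and 100% = maraviroc near 300 nM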
PAX8 inh HTS – inhibitors of PAX8 transcriptional activity in RMG-I cells; RMG-I TPO-luciferase reporter, SteadyGlo, 24 h; inhibition, % at 12.6 µM; 360,000 compounds, 1.2% hits; AID 652154;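 active = mean replicate inhibition at least 60% with every replicate also reaching 60%; inconclusive = only one of the two criteria is met; inactive = mean below 60% and not all replicates reaching 60%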;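 also: luciferase light reporting Pax8 driven TPO promoter activity; plate controls were median of neutral control wells for no effect and mitoxantrone controls for full effect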
Rtt109 HAT inh – C. albicans Rtt109 histone acetyltransferase inhibition. Q5AAJ8. purified Rtt109/Vps75, ThioGlo CoA-SH fluorescence, 4 h. inhibition, % at 34.9 µM. 330,000 compounds, 0.16% hits. AID 540336;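 active = inhibition of at least 50% in every replicate; inconclusive = best replicate reaches 50% inhibition but some replicates fall short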
Target sequence (Q5AAJ8 whole entry, looked up): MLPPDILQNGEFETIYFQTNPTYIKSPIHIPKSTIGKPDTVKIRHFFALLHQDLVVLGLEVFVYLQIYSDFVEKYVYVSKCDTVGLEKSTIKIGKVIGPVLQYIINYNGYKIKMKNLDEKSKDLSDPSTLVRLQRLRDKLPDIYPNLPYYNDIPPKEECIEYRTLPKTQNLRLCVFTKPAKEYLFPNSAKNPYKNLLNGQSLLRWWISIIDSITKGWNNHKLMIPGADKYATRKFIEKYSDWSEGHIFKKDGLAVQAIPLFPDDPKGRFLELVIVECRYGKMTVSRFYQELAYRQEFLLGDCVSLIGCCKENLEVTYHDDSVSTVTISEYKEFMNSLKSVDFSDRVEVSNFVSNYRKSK
N-glyco inh – N-linked glycosylation inhibition | reporter increase, % at 12.5 µM | AID 588692 | D54 ERlucT glycosylation luciferase reporter, 24 h; percent of 100 nM tunicamycin response | 360,000 compounds, 0.23% hits;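 active = mean luciferase reporter signal, scaled so untreated is 0 and the glycosylation-blocking control 100, at or above a set limit in every replicate; inconclusive = mean reaches the limit but not every replicate does; inactive = mean below the limit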;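 also: luciferase carries N-glycosylation sites so blocking glycosylation raises the light; 0% = median of neutral control wells and 100% = median of 100 nM tunicamycin wells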
PfHsp90 set2 – inhibits growth of yeast expressing Plasmodium falciparum Hsp90 | AID 504621 | inhibition, % at 9.4 µM | S. cerevisiae expressing PfHsp90, BacTiter-Glo ATP, 48 h; yeast lacking PDR1 and PDR3 efflux regulators | 310,000 compounds, 0.32% hits;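 active = every replicate shows inhibition above about 80%, whatever the replicate mean, limit read from the data; inconclusive = mean inhibition reaches the set limit but some replicate falls short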;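 also: 0% = DMSO neutral controls and 100% = 20 µM radicicol positive controls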
Arr AP2 block – blocks beta-arrestin peptide binding to AP2 adaptin | inhibition, % at 10 µM | 340,000 compounds, 0.31% hits | FITC-arrestin peptide / GST-AP2 beads, flow cytometry; AP2 beta2 appendage carries R879A mutation | AID 504490;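 active = inhibition above a set limit, near 3 SD of compounds lacking own fluorescence, cut at about 54% in these data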;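 also: plate controls were DMSO wells for no effect and 5 µM unlabelled arrestin peptide for full effect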
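System: GST-AP2 R879A glutathione beads; medium: PBS, Tween 20 0.05%, BSA 0.1%; reagent: fluorescein-tagged arrestin peptide at 50 nM final; schedule: pre-incubation 12 min, peptide binding 1 h, room temperature; detection: flow cytometry, FL1 (488/535 nm); read-out: inhibition as reduced fluorescein signal on beads, percent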
Arr-AP2 CP1 – human beta-arrestin and AP2 interaction inhibition, cherry pick; shares compounds with Arr AP2 block; GST-AP2 beads, FITC arrestin peptide binding, flow cytometry; GST-fused beta2-adaptin appendage, R879A mutant; inhibition, % at 10 µM; 1,300 compounds, 2% hits;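 active = inhibition above a set limit, roughly 3 SD of non-fluorescent compound noise, cut at about 38% in these data; inactive = inhibition at or below that limit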;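 also: loss of bead fluorescence from 50 nM FITC arrestin peptide bound to appendage; 0% = negative control wells and 100% = excess unlabelled arrestin peptide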
GST GSH counter – disrupts GST binding to glutathione beads, arrestin-AP2 artifact; shares compounds with Arr AP2 block; GST-fluorescein binding to GSH beads, fluorescence, counter-screen; inhibition, % at 10 µM; 1,300 compounds, 2% hits; AID 588338;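 active = inhibition above 50%, about 3 SD of the inhibition seen with non-fluorescent compounds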;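 also: fluorescein maleimide labelled GST captured on 4 micron glutathione beads; higher means more loss of bead fluorescence from quenching or blocked binding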
* = called active by the depositor; ? = inconclusive; . = not tested or not shown; [ ] = remark or other dose. In the library only some 2.3% were active in any assay of this set; here they are far more common.

SMILES	Env fusion inh	PAX8 inh HTS	Rtt109 HAT inh	N-glyco inh	PfHsp90 set2	Arr AP2 block	Arr-AP2 CP1	GST GSH counter
C[C@@H]1CN([C@@H](C)CO)S(=O)(=O)c2ccc(Br)cc2O[C@H]1CN(C)CC1CCOCC1	-2[16.7 µM]	1	.	.	.	.	.	.
O=C(C[C@@H]1CC[C@H]2[C@@H](COC[C@H](O)CN2C(=O)Nc2ccccc2)O1)NCCCN1CCOCC1	.	-9	.	.	.	.	.	.
Cc1cccc(-c2nnc3n2N=C(c2ccccc2)CS3)c1	-90	.	-1	10	-5	2	.	.
CC1CCN(S(=O)(=O)c2ccc([N+](=O)[O-])cc2)CC1	14	3	0	0	-22	-12	.	.
COc1ccc(CN(C)C[C@H]2Oc3ccc(NC(=O)Nc4ccccc4)cc3CC(=O)N([C@H](C)CO)C[C@H]2C)cc1	-2[16.7 µM]	.	.	.	.	.	.	.
CC(C)NC(=O)Nc1ccc2c(c1)CC(=O)N([C@@H](C)CO)C[C@H](C)[C@@H](CN(C)Cc1ccc(C(=O)O)cc1)O2	.	-5	.	.	.	.	.	.
COCCN(CCOC)c1nc(-c2ccc(C)cc2)nc2ccccc12	6	-13	-1	-2	12	10	.	.
O=C(NN1C(=O)c2ccccc2NC1c1ccoc1)c1ccc([N+](=O)[O-])cc1 (stereo not drawn)	16	3	6	1	-4	57*	0	-8
CSc1cccc(NC(=S)N(Cc2ccc(C)cc2)Cc2ccccn2)c1	5	1	2	0	-4	54*	-8	-9
O=C(N/N=C/c1ccccc1)c1ccc(CN2C(=O)c3cccc4cccc2c34)cc1	-28	32	-9	4	-7	9	.	.
O=C(Nc1ncccc1O)c1ccc(NS(=O)(=O)c2ccc3[nH]c(=O)[nH]c3c2)cc1	8	-7	?	18	-1	2	.	.
CC(C)NC(=O)N(C)C[C@H]1Oc2c(NS(=O)(=O)c3ccccc3)cccc2C(=O)N([C@@H](C)CO)C[C@@H]1C	.	5	.	.	.	.	.	.
COc1cc(OC)cc(C(=O)N[C@H](C(=O)Nc2nc(-c3cc(OC)ccc3OC)cs2)C(C)C)c1	-9	30	-4	-1	1	58*	-15	15
CCc1ccc(NC(=O)CSc2nnc(-c3n[nH]c4ccccc34)n2-c2ccccc2)cc1	7	15	5	-4	-2	7	.	.
COCCN(C(=O)CCCC(=O)Nc1ccccn1)C(C(=O)NC1CCCCC1)c1ccc(C)cc1 (stereo not drawn)	.	.	0	-3	0	101*	-13	-4
COc1cc(CC(=O)OCC(=O)N2CCCCC2)cc(OC)c1OC	-31	8	6	0	3	58*	1	-5
CC(C)CN1CCC(=O)N(CCOc2ccccc2)CC1	-2	-4	3	1	2	57*	9	-1
Nn1c(SCC(=O)N2CCN(S(=O)(=O)c3ccccc3)CC2)nnc1-c1cccs1	.	.	7	2	-12	99*	-1	-12
CCSc1nc(N2CCOCC2)c2c(c1C#N)CC(C)(C)N(C)C2	.	.	-6	2	-16	54*	-15	-6
CC/C(=N\NC(=S)NC(C)C)c1ccc(OC)c(OC)c1	-1	13	-7	0	-76	56*	2	-3
C[C@@H]1CN([C@@H](C)CO)S(=O)(=O)c2ccc(C3=CCCCC3)cc2O[C@@H]1CN(C)Cc1ccccc1	24[16.7 µM]	.	.	.	.	.	.	.
Cc1cccc(C(=O)OCC(=O)c2c(N)n(CC(C)C)c(=O)n(C)c2=O)c1O	60*	-2	-27	-3	-8	-10	-8	-5
CC(C)NC(=O)NC(=O)CSc1nnc(C(F)(F)F)n1C	-10	-7	-4	0	11	66*	-3	-7
C[C@H]1CN([C@@H](C)CO)C(=O)c2cc(-c3ccccc3)cnc2O[C@@H]1CN(C)Cc1ccc(C(=O)O)cc1	-27[16.7 µM]	.	.	.	.	.	.	.
CCOC(=O)C1(Cc2cccc(Cl)c2)CCCN(C(=O)CN2C(=O)CSC2=O)C1 (stereo not drawn)	5	.	-7	2	9	62*	-7	-6
SMILES	Env fusion inh	PAX8 inh HTS	Rtt109 HAT inh	N-glyco inh	PfHsp90 set2	Arr AP2 block	Arr-AP2 CP1	GST GSH counter
COc1ccc2cc(C(=O)Nc3ccc(F)cc3)sc(=O)c2c1OC	-4	.	5	-1	.	99*	-1	-3
O=C(Nc1ccc(S(=O)(=O)N2CCCCCC2)cc1)c1ccco1	-118	-90	1	-5	.	20	.	.
COc1cc(S(=O)(=O)N(Cc2ccccc2)Cc2ccccn2)ccc1-n1cnnn1	3	.	-4	-2	-35	10	.	.
COc1ccc(Cl)cc1NC(=O)CC(C)=O	.	.	8	1	26	5	3	-8
O=C1CC(C(=O)O)C(c2ccccc2)c2ccccc21 (stereo not drawn)	-2	5	-4	1	-6	55*	4	11
CO[C@H]1CN(C)C(=O)c2ccc(NS(C)(=O)=O)cc2OC[C@@H](C)N(Cc2nccs2)C[C@@H]1C	-8[16.7 µM]	11	.	.	.	.	.	.
COc1ccc(Nc2ncccc2C(=O)NCc2ccccc2)cc1	.	.	2	-4	-8	58*	0	-1
CN(C)CC#Cc1cccc(-c2nc(C(=O)N3CCN(Cc4ccccc4)CC3)cc3c2[C@H](CCO)N(S(=O)C(C)(C)C)C3)c1 (stereo partly drawn)	.	-19	.	.	.	.	.	.
COc1ccccc1S(=O)(=O)N(C)C[C@@H]1Oc2cc(C#CCC(C)C)ccc2S(=O)(=O)N([C@H](C)CO)C[C@@H]1C	-8	27	.	-3	.	.	.	.
O=c1cc(CO)[nH]cc1OCc1ccccc1	3	17	2	-1	21	61*	-5	-5
COc1ccc(OC)c2c1C(=O)C(Cl)=C(Cl)C2=O	94*	100*	-6	-3	110*	87*	72*	28
CCc1ccc2[nH]c(=O)c(CN(CCN(CC)CC)C(=S)NCc3ccco3)cc2c1	-23	13	-5	-2	10	55*	9	-7
C[C@H](CO)N1C[C@H](C)[C@@H](CN(C)C(=O)C2CC2)Oc2ncc(C#Cc3ccccc3)cc2C1=O	-10[16.7 µM]	.	.	.	.	.	.	.
Cc1noc(C)c1NC(=O)N(C)C[C@@H]1OCCCC[C@H](C)Oc2ccc(N(C)C)cc2C(=O)N([C@H](C)CO)C[C@@H]1C	-15[16.7 µM]	-2	.	.	.	.	.	.
Cc1cc(Br)ccc1OCCNCc1ccccc1	2	-22	3	-1	8	56*	-2	-13
NC(=O)C[n+]1cccc(C(=O)Nc2ccccc2)c1	-3	-4	2	3	-2	66*	-19	-6
Cc1noc(C)c1NC(=O)N(C)C[C@H]1OCCCC[C@H](C)Oc2ccc(NC(=O)CCC(F)(F)F)cc2C(=O)N([C@@H](C)CO)C[C@@H]1C	-13[16.7 µM]	-20	.	.	.	.	.	.
